Results published in ChEMBL document CHEMBL3580530, “Allotides: Proline-Rich Cystine Knot α-Amylase Inhibitors from Allamanda cathartica” (J Nat Prod, 2015).
Calls of active or inactive are those of the source. The calls are words filed in the database; no cut-off is given here. Where a SMILES comes first, the peptide text is derived from it. Bridges are numbered along the chain shown (N, C = ends).

What was measured:
[1] = Thermal stability assessed as compound degradation at 100 degC incubated for 1 hr; type: physicochemical
Procedure, shortened: (§1)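 Peptide heated at 100 °C for 1 h. Intact peptide monitored by UPLC and MS.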

[2] = Thermal stability assessed as compound degradation in presence of chymotrypsin at 37 degC incubated for 4 hrs; type: ADME; settings: isolated protein
Procedure, shortened: (§2)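 Peptide incubated with chymotrypsin at 37 °C for 4 h. Intact peptide monitored by UPLC and MS.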

[3] = molecular target: T1, Alpha-amylase 1A (Homo sapiens) (UniProt P0DUB6); experiment: Inhibition of alpha-amylase in human saliva pre-incubated for 20 mins at 37 degC by bernfeld method
T1 sequence (whole entry): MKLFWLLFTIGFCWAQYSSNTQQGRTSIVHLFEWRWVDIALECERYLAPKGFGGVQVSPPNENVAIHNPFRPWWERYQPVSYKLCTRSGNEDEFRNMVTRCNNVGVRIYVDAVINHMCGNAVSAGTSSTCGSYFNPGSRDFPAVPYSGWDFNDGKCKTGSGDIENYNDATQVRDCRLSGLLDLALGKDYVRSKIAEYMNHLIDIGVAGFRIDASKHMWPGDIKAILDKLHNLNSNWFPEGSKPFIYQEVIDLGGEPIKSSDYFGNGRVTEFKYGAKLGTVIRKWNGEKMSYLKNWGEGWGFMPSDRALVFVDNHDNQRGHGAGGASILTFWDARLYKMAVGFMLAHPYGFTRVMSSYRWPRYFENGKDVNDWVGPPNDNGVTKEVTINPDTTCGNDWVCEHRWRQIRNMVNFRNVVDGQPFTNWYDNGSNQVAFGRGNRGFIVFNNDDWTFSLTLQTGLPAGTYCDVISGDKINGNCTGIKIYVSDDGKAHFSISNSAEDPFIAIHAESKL
Procedure, shortened: (§3)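 Bernfeld method. Peptide preincubated with α-amylase for 20 min at 37 °C. Hydrolysis started with 1% starch, run 5 min, then stopped with dinitrosalicylic acid color reagent. Absorbance read at 540 nm, with untreated enzyme set as 100%. Enzyme sources: T. molitor larval extract, human saliva, porcine pancreas, A. oryzae.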

Aspergillus oryzae = experiment: Inhibition of Aspergillus oryzae alpha-amylase pre-incubated for 20 mins at 37 degC by bernfeld method; procedure, shortened: as §3
[4] = molecular target: T2, Pancreatic alpha-amylase (Sus scrofa) (UniProt P00690); experiment: Inhibition of porcine pancreas alpha-amylase pre-incubated for 20 mins at 37 degC by bernfeld method; procedure, shortened: as §3
T2 sequence (whole entry): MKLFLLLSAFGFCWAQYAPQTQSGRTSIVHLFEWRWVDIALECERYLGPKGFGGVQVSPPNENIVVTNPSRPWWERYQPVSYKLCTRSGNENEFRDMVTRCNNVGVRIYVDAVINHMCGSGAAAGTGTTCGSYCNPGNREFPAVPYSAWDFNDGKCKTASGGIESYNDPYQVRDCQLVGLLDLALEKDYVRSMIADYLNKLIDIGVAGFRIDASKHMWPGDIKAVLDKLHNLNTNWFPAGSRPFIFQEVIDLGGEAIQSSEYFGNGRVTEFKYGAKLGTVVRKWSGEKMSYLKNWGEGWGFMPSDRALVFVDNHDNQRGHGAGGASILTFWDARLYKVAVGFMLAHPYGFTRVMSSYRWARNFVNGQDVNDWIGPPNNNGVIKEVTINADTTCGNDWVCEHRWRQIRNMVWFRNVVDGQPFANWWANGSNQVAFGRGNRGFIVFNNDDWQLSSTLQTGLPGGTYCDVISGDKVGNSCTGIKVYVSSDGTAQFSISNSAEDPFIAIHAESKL

[5] = molecular target: Alpha-amylase (Tenebrio molitor) (UniProt P56634); experiment: (§4) Inhibition of Tenebrio molitor alpha-amylase pre-incubated for 20 mins at 37 degC by bernfeld method; procedure, shortened: as §3
Alpha-amylase (Tenebrio molitor), sequence (P56634 whole entry): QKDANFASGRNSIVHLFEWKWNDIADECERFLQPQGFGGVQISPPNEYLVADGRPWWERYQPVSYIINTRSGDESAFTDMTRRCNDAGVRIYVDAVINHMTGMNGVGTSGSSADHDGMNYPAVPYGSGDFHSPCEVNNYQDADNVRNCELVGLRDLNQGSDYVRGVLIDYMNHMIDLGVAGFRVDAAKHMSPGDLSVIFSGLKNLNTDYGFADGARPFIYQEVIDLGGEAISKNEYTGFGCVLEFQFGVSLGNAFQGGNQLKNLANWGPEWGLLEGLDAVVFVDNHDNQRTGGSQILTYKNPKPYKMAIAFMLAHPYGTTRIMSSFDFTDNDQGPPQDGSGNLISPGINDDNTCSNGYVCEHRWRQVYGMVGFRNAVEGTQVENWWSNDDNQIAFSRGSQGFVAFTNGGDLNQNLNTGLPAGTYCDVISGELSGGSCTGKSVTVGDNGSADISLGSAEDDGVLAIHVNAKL

[6] = Toxicity against human O type erythrocytes cells assessed as induction of hemolysis up to 100 uM; type: cell-based; settings: erythrocyte
Procedure, shortened: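 Hemolysis tested on human type O erythrocytes at up to 100 μM. Cliotide T4 used as the hemolytic positive control. Absorbance read on a microplate reader.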

[7] = Thermal stability assessed as compound remaining in presence of chymotrypsin at 37 degC incubated for 4 hrs by UPLC and MS method; type: ADME; settings: read-out: Stability; procedure, shortened: as §2
Alpha-amylase = Alpha-amylase (Tenebrio molitor, UniProt P56634); experiment: as §4; procedure, shortened: as §3
Alpha-amylase, sequence (P56634 whole entry): as above

Vero = experiment: Toxicity against African green monkey Vero cells assessed as effect on cell viability up to 100 uM by Presto blue reagent based assay; settings: chlorocebus sabaeus
[8] = Toxicity against BHK cells assessed as effect on cell viability up to 100 uM by Presto blue reagent based assay; set-up: species or system Mesocricetus auratus; settings: hamster
[9] = Thermal stability assessed as compound remaining at 100 degC incubated for 1 hr by UPLC and MS method; type: physicochemical; settings: read-out: Stability; procedure, shortened: as §1
[10] = Thermal stability assessed as compound hydrolysis using filly reduced form of compound in presence of chymotrypsin at 37 degC incubated for 4 hrs by UPLC and MS method; type: ADME; settings: isolated protein
Procedure, shortened: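 Incubated with chymotrypsin at 37 °C for 4 h, then analysed by UPLC and MS.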

[11] = Toxicity against human HuH7 cells assessed as effect on cell viability up to 100 uM by Presto blue reagent based assay; settings: huh-7
Escherichia coli = experiment: Antibacterial activity against Escherichia coli up to 100 uM by radial diffusion assay; type: functional, organism-based
Procedure, shortened: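 Radial diffusion assay against E. coli, peptide tested up to 100 μM. Positive control: D4R, a broad-spectrum antimicrobial peptide dendrimer made in-house.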

| SMILES | Stability [1] | Stability [2] | inhibition [3] | inhibition (Aspergillus oryzae) | inhibition [4] | inhibition [5] | Activity [6] | remaining at 4 h [7] | IC50 (Alpha-amylase) | Activity (Vero) | Activity [8] | remaining at 1 h [9] | Stability [10] | Activity [11] | Activity (Escherichia coli) |
| --- | --- | --- | --- | --- | --- | --- | --- | --- | --- | --- | --- | --- | --- | --- | --- |
| CC[C@H](C)[C@@H]1NC(=O)CNC(=O)CNC(=O)[C@H]([C@@H](C)CC)NC(=O)[C@H](C(C)C)NC(=O)[C@@H]2CCCN2C(=O)[C@H](CCC(N)=O)NC(=O)[C@H]([C@@H](C)O)NC(=O)[C@@H]2CSSC[C@@H]3NC(=O)[C@H](Cc4ccc(O)cc4)NC(=O)[C@H](CCC(=O)O)NC(=O)CNC(=O)[C@H](CCCCN)NC(=O)[C@H](CCC(N)=O)NC(=O)[C@H](C)NC(=O)[C@@H](N)CSSC[C@H](NC(=O)[C@H](CSSC[C@@H](C(=O)N[C@@H](C)C(=O)O)NC1=O)NC(=O)[C@H](CCC(N)=O)NC(=O)[C@H](CC(C)C)NC(=O)[C@H](Cc1ccc(O)cc1)NC(=O)[C@H](C(C)C)NC(=O)[C@H](CO)NC3=O)C(=O)N[C@@H](CC(=O)O)C(=O)N1CCC[C@H]1C(=O)N[C@@H](Cc1ccc(O)cc1)C(=O)N[C@@H](Cc1cnc[nH]1)C(=O)N2 | Stable | Stable | – | – | – | – | – | – | – | – | – | – | – | – | – |
| CC[C@H](C)[C@@H]1NC(=O)CNC(=O)CNC(=O)[C@H]([C@@H](C)CC)NC(=O)[C@H](C(C)C)NC(=O)[C@@H]2CCCN2C(=O)[C@H](CCC(N)=O)NC(=O)[C@H]([C@@H](C)O)NC(=O)[C@@H]2CSSC[C@@H]3NC(=O)[C@H](Cc4ccc(O)cc4)NC(=O)[C@H](CCC(=O)O)NC(=O)CNC(=O)[C@H](CCCCN)NC(=O)[C@H](CCC(N)=O)NC(=O)[C@H](C)NC(=O)[C@@H](N)CSSC[C@H](NC(=O)[C@H](CSSC[C@H](C(=O)N[C@@H](C)C(=O)O)NC1=O)NC(=O)[C@H](CCC(N)=O)NC(=O)[C@H](CC(C)C)NC(=O)[C@H](Cc1ccc(O)cc1)NC(=O)[C@H](C(C)C)NC(=O)[C@H](CO)NC3=O)C(=O)N[C@@H](CC(=O)O)C(=O)N1CCC[C@H]1C(=O)N[C@@H](Cc1ccc(O)cc1)C(=O)N[C@@H](Cc1cnc[nH]1)C(=O)N2 | – | – | inactive | inactive | inactive | inactive | – | – | – | – | – | – | – | – | – |
| CC[C@H](C)[C@@H]1NC(=O)CNC(=O)[C@H](CC(=O)O)NC(=O)[C@@H]2CSSC[C@@H]3NC(=O)[C@H](CC(C)C)NC(=O)[C@H](Cc4c[nH]c5ccccc45)NC(=O)[C@@H]4CCCN4C(=O)[C@H](CC(=O)O)NC(=O)[C@H](CSSC[C@H](N)C(=O)N[C@@H]([C@@H](C)CC)C(=O)N[C@@H](C)C(=O)N[C@@H](Cc4cnc[nH]4)C(=O)N[C@@H](Cc4ccc(O)cc4)C(=O)NCC(=O)N[C@@H](CCCCN)C(=O)N2)NC(=O)[C@H](CSSC[C@@H](C(=O)N[C@@H](CC(C)C)C(=O)O)NC(=O)[C@H](Cc2ccccc2)NC(=O)CNC(=O)[C@H]([C@@H](C)CC)NC(=O)[C@H]([C@@H](C)CC)NC(=O)[C@@H]2CCCN2C(=O)[C@@H]2CCCN2C(=O)[C@H]([C@@H](C)O)NC3=O)NC(=O)[C@H](CCC(N)=O)NC(=O)[C@H](CC(N)=O)NC(=O)[C@H]([C@@H](C)CC)NC1=O (H-CIAHYGKCDGIINQCCDPWLCTPPIIGFCL-OH; disulfide 1-16, 8-21, 15-29) | Stable | Stable | inactive | inactive | inactive | Dose-dependent effect | Non-toxic | > 90% | 2600 nM | Non-toxic | Non-toxic | > 90% | Unstable | Non-toxic | inactive |
